The list is not random: actives were taken first. Their share in the collection is about 3.5%.
PRMT1 FP inh – inhibitors of human PRMT1. AID 652257. 370,000 compounds, 1.3% hits. Q99873. recombinant PRMT1, activity-based probe fluorescence polarization. inhibition, % at 2.79 µM;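 active means inhibition above about 21% made by adding two undisclosed values, limit read from the data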
Target sequence (Q99873 whole entry, looked up): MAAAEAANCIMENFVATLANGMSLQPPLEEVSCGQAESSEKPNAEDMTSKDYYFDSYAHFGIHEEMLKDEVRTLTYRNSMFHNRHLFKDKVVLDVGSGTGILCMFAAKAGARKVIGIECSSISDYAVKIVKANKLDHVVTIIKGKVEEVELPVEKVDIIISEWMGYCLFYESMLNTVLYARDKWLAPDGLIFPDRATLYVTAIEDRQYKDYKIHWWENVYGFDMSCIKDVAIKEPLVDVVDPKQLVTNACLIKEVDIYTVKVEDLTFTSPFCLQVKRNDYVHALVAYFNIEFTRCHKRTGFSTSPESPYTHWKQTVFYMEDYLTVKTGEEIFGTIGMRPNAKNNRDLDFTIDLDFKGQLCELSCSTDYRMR
TCR CD3 inh – human TCR-CD3 binding inhibition; TAMRA-labeled TCR probe fluorescence, biochemical; inhibition, % at 9.4 µM; 360,000 compounds, 0.37% hits; AID 651800; in the data active means inhibition above about 19%;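 further: recombinant mutant TCR 2C K166C tagged with TAMRA read by polarization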
SIAE primary – human SIAE inhibition, primary screen. Q9HAT2. SIAE FP-Rh probe binding, fluorescence polarization. inhibition, % at 9.66 µM. 370,000 compounds, 0.69% hits. AID 1053197;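 active means inhibition above a cutoff: mean of compounds within the control limits plus 3 SD of those, cut at about 17% in these data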
rCAG RNA binder – binds r(CAG) RNA repeats | r(CAG) RNA repeat, TO-PRO-1 dye displacement fluorescence | inhibition, % at 3 µM | 370,000 compounds, 1.3% hits | AID 651821;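 active means inhibition above the plate cutoff, the mean of all test compounds on that plate plus 3 SD, cut at about 35% in these data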;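 further: higher means more dye released from RNA so lower well fluorescence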
HTRA1 inh – inhibitors of human serine peptidase HTRA1. recombinant HTRA1, FP-rhodamine activity-based probe, fluorescence polarization. 340,000 compounds, 0.5% hits. inhibition, % at 5.96 µM. Q92743; in the data active means inhibition above about 36%
ABHD4 inh – inhibitors of mouse ABHD4; purified mABHD4, FP-Rh probe fluorescence polarization; Q8VD66; 370,000 compounds, 0.54% hits; inhibition, % at 8.92 µM;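 active means inhibition exceeding the mean over every tested compound plus 3 SD, cut at about 30% in these data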
Target sequence (Q8VD66 whole entry, looked up): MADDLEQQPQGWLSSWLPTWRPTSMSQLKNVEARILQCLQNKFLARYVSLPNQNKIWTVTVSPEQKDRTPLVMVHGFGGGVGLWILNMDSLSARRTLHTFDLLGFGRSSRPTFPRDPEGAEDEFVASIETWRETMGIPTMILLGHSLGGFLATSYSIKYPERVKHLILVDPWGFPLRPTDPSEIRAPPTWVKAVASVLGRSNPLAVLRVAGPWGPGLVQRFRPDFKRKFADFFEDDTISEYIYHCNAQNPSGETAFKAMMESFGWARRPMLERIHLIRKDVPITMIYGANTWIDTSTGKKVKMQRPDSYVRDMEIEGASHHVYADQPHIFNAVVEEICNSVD
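Assay system: mouse ABHD4 enzyme, wild type / Also added: fluorescent activity-based probe FP-Rh / Doses: single nominal dose of 8.92 µM, 0.89% DMSO final / Timing: 45 min compound pre-incubation plus 60 min probe step, 25 °C / Signal: FP readout, ex 525 nm / em 598 nm / Control set: S159A mutant/DMSO as 100%, compound-well median as 0%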
rCAG bind conf – r(CAG) RNA repeat binding, confirmation; shares compounds with rCAG RNA binder; TO-PRO-1 dye displacement fluorescence; inhibition, % at 3 µM; 4,300 compounds, 70% hits;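 active means inhibition above a per-plate cutoff, the mean inhibition of sample wells plus 3 SD, cut at about 35% in these data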;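 further: loss of TO-PRO-1 fluorescence as compound displaces dye from 1x1 AA loop RNA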
DNA CAG counter – disrupts DNA CAG TO-PRO-1 complex, flagging rCAG hits | d(CAG) DNA oligo TO-PRO-1 dye displacement, fluorescence | 4,300 compounds, 94% hits | shares compounds with rCAG RNA binder | inhibition, % at 3 µM;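 active means inhibition above its plate's cutoff, the mean test-well inhibition plus 3 SD, cut at about 4.8% in these data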;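 further: hits displace the dye from DNA and so lower well fluorescence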
PRMT1 confirm – confirmation of human PRMT1 inhibitors; AID 687036; shares compounds with PRMT1 FP inh; inhibition, % at 2.79 µM; recombinant His-PRMT1, activity-based probe fluorescence polarization; 3,300 compounds, 42% hits;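 active means mean inhibition across replicates above the hit cutoff derived for the earlier primary screen, cut at about 22% in these data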
Each line names hits and unclear results; the compound was inactive in the other large screens (follow-up assays come after a bar, where shown).

CCOC(=O)c1sc2nc(-c3ccco3)c3c(c2c1N)CC(C)(C)OC3	PRMT1 FP inh 41.4, rCAG RNA binder 51.3 | rCAG bind conf 34.6 | DNA CAG counter 14.5 | PRMT1 confirm 43.2
Cn1ccc2c(-c3cccnc3)cc3c(c21)C1CCC3C1 (stereo unspecified)	none (no result: HTRA1 inh)
O=C1/C(=C\c2cc(Cl)c(O)c(Cl)c2)SC(=S)N1Cc1ccccc1	none
S=C(NCc1ccccc1)NC1CCSc2ccccc21 (stereo unspecified)	rCAG RNA binder 53 | rCAG bind conf inactive | DNA CAG counter inactive
O=C(CCCN1C(=O)/C(=C\c2ccco2)SC1=S)Nc1ccc2ccccc2c1	none
S=c1[nH]nc(-c2ccccc2)n1/N=C/c1cccc(Cl)c1	none
Cc1ccccc1CS(=O)(=O)Cc1ccc(C(=O)Nc2ccccc2C)o1	none (no result: TCR CD3 inh, HTRA1 inh)
COc1cccc(C(c2c(C)[nH]n(-c3ccccc3)c2=O)c2c(C)[nH]n(-c3ccccc3)c2=O)c1O	rCAG RNA binder 38 | rCAG bind conf inactive | DNA CAG counter 12
CCn1c(SCC(=O)Nc2ccc3c(c2)c2ccccc2n3CC)nnc1-c1ccco1	PRMT1 FP inh 43.2, rCAG RNA binder 35.2 | rCAG bind conf inactive | DNA CAG counter 12.9 | PRMT1 confirm 25.8
Cc1ccc(-n2c(SCC(=O)Nc3ccc4c5c(cccc35)CC4)nc(O)c(C)c2=O)cc1	PRMT1 FP inh 36.6, rCAG RNA binder 51.2 | rCAG bind conf inactive | DNA CAG counter 11.3 | PRMT1 confirm 31.4
O=C(O)CC/C(=C/c1cccc(NC(=O)c2ccccc2Cl)c1)c1nc2ccccc2s1	rCAG RNA binder 71 | rCAG bind conf 75 | DNA CAG counter 40
O=C(CCN1C(=O)/C(=C\c2ccco2)SC1=S)Nc1ccc(C(=O)O)c(O)c1	PRMT1 FP inh 38.6, rCAG RNA binder 86.4 | rCAG bind conf 78.7 | DNA CAG counter 37.0 | PRMT1 confirm 28.5
CC1CCCN(C(=O)c2cccc(S(=O)(=O)Nc3cc(C(F)(F)F)ccc3Cl)c2)C1 (stereo unspecified)	rCAG RNA binder 62 | rCAG bind conf 60 | DNA CAG counter 27
COc1ccc(C2CC(=O)Oc3cc(O)cc(O)c32)cc1 (stereo unspecified)	none
CCN1C(=O)/C(=C\c2ccc(-c3cccc(C(=O)OC)c3)o2)SC1=Nc1ccc(C(=O)O)cc1	none (no result: HTRA1 inh)
O=S(=O)(Nc1ccc(Br)cc1)c1cccc(NC(=S)NCCN2CCOCC2)c1	none
Cc1ccc2nc(-c3ccc(NC(=O)CSc4nnc(-c5cccc(Cl)c5)n4Cc4ccco4)cc3)sc2c1	PRMT1 FP inh 47.1, rCAG RNA binder 44.8 (no result: TCR CD3 inh, HTRA1 inh) | rCAG bind conf inactive | DNA CAG counter 8.7 | PRMT1 confirm inactive
Fc1ccc(-c2n[nH]c(=S)n2N=Cc2ccc(OCc3ccccc3)cc2)cc1	rCAG RNA binder 66.8 (no result: TCR CD3 inh, HTRA1 inh) | rCAG bind conf 46.7 | DNA CAG counter 16.7
N#Cc1c(-c2c(Cl)cccc2Cl)noc1/C=C/Nc1ccc(C(=O)O)cc1	rCAG RNA binder 43.7 | rCAG bind conf 43.5 | DNA CAG counter 10.3
COC(=O)N1CCC[C@H]1c1cccc2[nH]cc(C)c12	none (no result: TCR CD3 inh, HTRA1 inh)
C/C(=N\N=C(/N)SC1CC(=O)N(c2ccc(Cl)cc2)C1=O)c1cccs1 (stereo unspecified)	rCAG RNA binder 42.7 | rCAG bind conf 63.4 | DNA CAG counter 24.5
CC1(C)Cc2ccccc2C(=O)N1	none
O=C1N/C(=N\S(=O)(=O)Cc2ccccc2)S/C1=C/c1cccc([N+](=O)[O-])c1	rCAG RNA binder 81 | rCAG bind conf 69 | DNA CAG counter 28
O=C(CSc1nc2c(c(=O)[nH]1)CCCC2)N1CCOCC1	none (no result: TCR CD3 inh, HTRA1 inh)
O=[N+]([O-])c1cccc(-c2ccc(/C=N/NC(=S)Nc3cccc(F)c3)o2)c1	rCAG RNA binder 39.1 | rCAG bind conf inactive | DNA CAG counter 13.2
CCOc1ccc(-c2cccc(NS(=O)(=O)c3ccccc3[N+](=O)[O-])c2)nn1	rCAG RNA binder 34.7 | rCAG bind conf inactive | DNA CAG counter 8.5
CCOc1cc(OCC)cc(C(=O)NC(=S)Nc2cccc(C(F)(F)F)c2)c1	none
COC(=O)CN1CCN(C(=O)c2nocc2C)CC1	none (no result: TCR CD3 inh, HTRA1 inh)
CCCSc1nnc(NC(=O)c2sc3nc(-c4cccs4)ccc3c2N)s1	PRMT1 FP inh 28.4, rCAG RNA binder 36.0 | rCAG bind conf 68.3 | DNA CAG counter 33.3 | PRMT1 confirm inactive
O=C(NCc1ccccc1)C1(C(=O)C2CC2)CC(c2ccccn2)=NO1 (stereo unspecified)	none (no result: TCR CD3 inh, HTRA1 inh)
CC1(OC(=O)CCc2ccccc2)C(=O)C=C2C=C(c3ccc(C#N)cc3)N(Cc3ccco3)C=C2C1=O (stereo unspecified)	PRMT1 FP inh 28.5, rCAG RNA binder 37.1 | rCAG bind conf inactive | DNA CAG counter 15.7 | PRMT1 confirm inactive
Nn1c(SCC(=O)NC2CCCCC2)nnc1-c1cc(-c2ccc(Cl)cc2)n[nH]1	none (no result: TCR CD3 inh, HTRA1 inh)
Cc1nn(-c2ccccc2)c(C)c1C=NNC(=O)CSc1nc2ccccc2n1C	none (no result: TCR CD3 inh, HTRA1 inh)
C#CCN(CC=C)Cc1ccc(OC)cc1OC	none (no result: TCR CD3 inh, HTRA1 inh)
C#CCN1CC(N(C)CCOC(=O)c2cc3ccccc3[nH]2)CS1(=O)=O (stereo unspecified)	none (no result: TCR CD3 inh, HTRA1 inh)
Cc1cc(-c2nnc(SCC(=O)Nc3nc(-c4ccc(Cl)cc4)cs3)o2)no1	PRMT1 FP inh 41.9, rCAG RNA binder 45.9 | rCAG bind conf inactive | DNA CAG counter 5.8 | PRMT1 confirm inactive
NC(=O)c1ccc(O)c2ncccc12	none (no result: TCR CD3 inh, rCAG RNA binder, HTRA1 inh)
COC(=O)[C@]12C[C@H](CC(=O)NCc3ccc(C)o3)C(=O)N(CCc3ccc(OC)c(OC)c3)C1=C[C@H](COCc1ccccc1)O[C@@H]2C	none (no result: TCR CD3 inh, HTRA1 inh)
CC(C)Oc1cccc(-c2n[nH]c(=S)n2N=Cc2cccc([N+](=O)[O-])c2)c1	PRMT1 FP inh 33.5, rCAG RNA binder 51.3 (no result: TCR CD3 inh, HTRA1 inh) | rCAG bind conf 57.0 | DNA CAG counter 17.3 | PRMT1 confirm 25.1
O=C(O)c1ccc(N/N=C/c2ccc(-c3cc(Cl)ccc3Cl)o2)cc1	rCAG RNA binder 45.0 | rCAG bind conf 50.6 | DNA CAG counter 17.8
